Test results reported in paper PMC3728914 (ACS medicinal chemistry letters, 2013).

Key:
[1] = target: T1, RPA70N (Homo sapiens, UniProt P27694); assay: Fluorescence polarization anisotropy; assay type: binding; conditions: for ligand efficiency: from FPA Kd
Procedure, shortened: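 Displacement of a FITC-labelled ATRIP-derived peptide from RPA70N was read as fluorescence polarization anisotropy. Compounds were titrated to give dose-dependent anisotropy changes, from which IC50 was determined. Kd was calculated from IC50 with the Cheng–Prusoff equation and reported as the average of n = 2.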

[2] = system: DNA-binding domain of RPA; conditions: in vitro; cited from earlier work
[3] = system: RPA70N-Rad9; conditions: cited from earlier work
[4] = system: RPA70N-p53; conditions: cited from earlier work
[5] = target: T1, RPA70N; assay: NMR; assay type: binding; conditions: initial fragment hits
[6] = target: full length heterotrimeric RPA (Homo sapiens, UniProt P27694); assay: Electrophoresis mobility shift assay; assay type: binding; conditions: EMSA, concentrations up to 100 μM

## CCOc1ccc2cc(C3CN(C(=O)CCC(=O)O)N=C3c3ccc(Br)cc3)c(Cl)nc2c1 (centres unmarked) [Compound 1, reference compound]
[1]; FPA assay
  inhibition of the RPA70N-ATRIP interaction: did not inhibit
[2]
  disruption of RPA interaction with DNA: disrupts its interaction with DNA

## CC(C)C1=C[C@]23CC[C@@H]4[C@](C)(CCC[C@@]4(C)C(=O)O)[C@H]2C[C@@H]1[C@@H](C(=O)O)[C@@H]3C(=O)O [Compound 2, fumaropimaric acid]
[3]
  disruption of RPA70N-Rad9 interaction: disrupt both RPA70N-Rad9 and RPA70N-p53 interactions
[4]
  disruption of RPA70N-p53 interaction: disrupt both RPA70N-Rad9 and RPA70N-p53 interactions

## O=C(O)c1sc2cc(Cl)ccc2c1Cl [Compound 3]
[5]
  ligand efficiency (LE): 0.32

## Clc1ccc(-c2nnn[nH]2)cc1 [Compound 4]
[5]
  ligand efficiency (LE): 0.32

## O=C(O)c1sc2cc(-n3c(S)nnc3-c3ccccc3)ccc2c1Cl [Compound 5]
[1]
  ligand efficiency: 0.22

## O=C(O)c1cc2ccc(-n3c(S)nnc3-c3cccc(Oc4ccccc4)c3)cc2s1 [Compound 13e]
[1]
  ligand efficiency: 0.17

## O=C(O)c1sc2cc(-n3c(S)nnc3-c3cccc(Oc4ccccc4)c3)ccc2c1Cl [Compound 14d]
[1]
  ligand efficiency: 0.18

## O=C(O)c1sc2cc(-n3c(S)nnc3-c3ccc(Br)c(Cl)c3)ccc2c1Cl [Compound 14n]
[6]
  disruption of RPA-ssDNA interactions: Neither 14q nor 14n showed evidence of disrupting RPA-ssDNA interactions

## O=C(O)c1sc2cc(-n3c(S)nnc3-c3ccc(Cl)c(Cl)c3)ccc2c1Cl [Compound 14q]
[6]
  disruption of RPA-ssDNA interactions: Neither 14q nor 14n showed evidence of disrupting RPA-ssDNA interactions
